# Legend:
# [1] = target: Acyl-CoA (8-3)-desaturase (Homo sapiens, UniProt O60427); assay: Inhibition of D5D in human HepG2 cells assessed as [14C]AA formation from [14C]DGLA preincubated for 30 mins followed by [14C]eicosatrienoic acid addition measured after 3 hrs by TLC analysis; assay type: cell-based
# In short: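 HepG2 plated at 1 × 10^5 cells/well, cultured overnight in DMEM/10% FBS, PBS-washed, then preincubated 30 min at 37 °C with compound in DMEM with penicillin/streptomycin and 0.3% BSA. 0.1 μCi [14C]eicosatrienoic acid added and cells incubated 3 h at 37 °C; lipids saponified overnight at 55 °C with NaOH, acidified, extracted with chloroform/MeOH, separated by TLC.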
# [2] = target: Acyl-CoA (8-3)-desaturase (Rattus norvegicus, UniProt Q920R3); assay: Displacement of [3H]T-3364366 from D5D in rat liver microsomal membrane preincubated for 15 mins followed by radioligand addition measured after 150 mins by TopCount microscintillation counting assay; assay type: cell membranes
# In short: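 Rat liver microsome fraction (30 μg/well) preincubated 15 min with test compound at room temperature in 10 mM Tris-HCl pH 7.5, 100 mM KCl, 10 mM NaF buffer, 200 μL/well; bound ligand trapped on GF/C filters, washed 5× with ice-cold buffer, counted by scintillation. Nonspecific binding with 10 μM unlabeled T-3364366; IC50 from three-parameter logistic fit.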
# [3] = Induction of CYP3A (unknown origin); assay type: ADME; settings: human
# [4] = Cmax in ApoE knockout mouse at 1 mg/kg, po qd dosed via gavage for 2 weeks by HPLC analysis; assay type: ADME, organism-based; design: dose 1 mg/kg, route oral; settings: in vivo
# hERG (KCNH2) = hERG (KCNH2) (Homo sapiens, UniProt Q12809); assay: Inhibition of human ERG at 10 uM by patch clamp assay
# [5] = Cmax in dog at 5 mg/kg, iv; assay type: ADME, organism-based, Canis lupus familiaris; design: dose 5 mg/kg, route intravenous; settings: in vivo
# Cytochrome P450 2D6 = Cytochrome P450 2D6 (Homo sapiens, UniProt P10635); assay: Inhibition of CYP2D6 (unknown origin); assay type: ADME
# [6] = Oral bioavailability in mouse at 0.1 mg/kg, iv or 1 mg/kg administered as cassette dose up to 8 hrs; assay type: ADME, organism-based; settings: in vivo
# Canis familiaris = assay: Cardiotoxicity in dog at 5 mg/kg, iv by ECG analysis; assay type: toxicity, organism-based, Canis lupus familiaris; settings: in vivo
# Cytochrome P450 2C9 = Cytochrome P450 2C9 (Homo sapiens, UniProt P11712); assay: Inhibition of CYP2C9 (unknown origin); assay type: ADME
# Cytochrome P450 2C8 = target: T1, Cytochrome P450 2C8 (Homo sapiens, UniProt P10632); assay: Inhibition of CYP2C8 (unknown origin); assay type: ADME
# T1 sequence (P10632 whole entry): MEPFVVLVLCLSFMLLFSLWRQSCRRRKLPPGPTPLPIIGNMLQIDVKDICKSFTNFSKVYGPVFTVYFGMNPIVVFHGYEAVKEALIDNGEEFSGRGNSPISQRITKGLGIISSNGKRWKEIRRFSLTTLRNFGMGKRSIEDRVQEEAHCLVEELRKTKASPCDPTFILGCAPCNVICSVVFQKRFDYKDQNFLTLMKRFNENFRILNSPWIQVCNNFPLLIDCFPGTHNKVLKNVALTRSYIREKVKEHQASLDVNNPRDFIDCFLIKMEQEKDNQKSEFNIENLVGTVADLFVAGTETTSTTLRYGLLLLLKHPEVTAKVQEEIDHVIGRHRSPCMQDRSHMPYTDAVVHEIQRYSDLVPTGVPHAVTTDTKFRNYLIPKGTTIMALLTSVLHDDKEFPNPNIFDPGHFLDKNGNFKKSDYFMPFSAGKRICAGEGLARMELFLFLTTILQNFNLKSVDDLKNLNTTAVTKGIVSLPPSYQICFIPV
# Mus musculus [7] = assay: In vivo inhibition of D5D in ApoE knockout mouse assessed as decrease in AA/DGLA ratio at 3 mg/kg, po qd dosed via gavage for 2 weeks by HPLC analysis; assay type: functional; settings: 336 h
# In short: (§1)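 ApoE KO mice, 13 weeks old, fed Western diet for 2 weeks; from day after diet start, dosed by gavage each morning at 10 mL/kg with suspension (0.3–3 mg/kg). Livers taken morning after final dose; phospholipid AA and DGLA measured by HPLC after labeling; AA/DGLA decrease relative to vehicle group as 100%.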
# CYP2C9 = CYP2C9 (Homo sapiens, UniProt P11712); assay: Inhibition of CYP2C9 (unknown origin) at 10 uM
# [8] = MRT (0 to 8 hrs) in mouse at 0.1 mg/kg, iv or 1 mg/kg, po measured; assay type: ADME, organism-based; settings: in vivo
# [9] = Ratio of Cmax in dog ECG model at 5 mg/kg, iv to Cmax in ApoE knockout mouse at 1 mg/kg, po qd dosed via gavage for 2 weeks; assay type: ADME, organism-based; settings: in vivo, 336 h
# Cytochrome P450 3A4 = Cytochrome P450 3A4 (Homo sapiens, UniProt P08684); assay: Inhibition of CYP3A4 (unknown origin); assay type: ADME
# Mus musculus [10] = assay: In vivo inhibition of D5D in ApoE knockout mouse assessed as decrease in AA/DGLA ratio at 0.3 mg/kg, po qd dosed via gavage for 2 weeks by HPLC analysis; assay type: functional; settings: 336 h; in short: as §1
# Mus musculus [11] = assay: In vivo inhibition of D5D in ApoE knockout mouse assessed as decrease in AA/DGLA ratio at 1 mg/kg, po qd dosed via gavage for 2 weeks by HPLC analysis; assay type: functional; settings: 336 h; in short: as §1
# [12] = AUC (0 to 8 hrs) in mouse at 0.1 mg/kg, iv or 1 mg/kg, po; assay type: ADME, organism-based; settings: in vivo
# Mus musculus [13] = assay: In vivo inhibition of D5D in C57BL/6J mouse liver assessed as decrease in AA/DGLA ratio by measuring inhibition index at 3 mg/kg, qd administered via oral gavage for 4 days by HPLC analysis relative to control; assay type: functional; settings: 96 h
# In short: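 Male C57BL/6J mice, 7–9 weeks old, on normal chow, individually caged; 3 mg/kg suspension in 0.5% methylcellulose by gavage each morning at 10 mL/kg for 4 days. Liver taken next morning; phospholipid fraction from about 40 mg tissue labeled, AA and DGLA measured by HPLC; AA/DGLA decrease versus vehicle group taken as 100%.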
# Liver [14] = assay: Metabolic stability in human liver microsomes; assay type: ADME, microsome
# Liver [15] = assay: Metabolic stability in mouse liver microsomes; assay type: ADME, microsome
# [16] = AUC (0 to 8 hrs) in mouse at 1 mg/kg, po administered as cassette dose; assay type: ADME, organism-based; design: time < 8 hr, dose 1 mg/kg, route oral; settings: in vivo
# Mus musculus [17] = assay: In vivo inhibition of D5D in C57BL/6J mouse liver assessed as decrease in AA/DGLA ratio by measuring inhibition index at 3 mg/kg, qd administered via oral gavage for 4 days by HPLC analysis relative to control; settings: 96 h
# [18] = MRT (0 to 8 hrs) in mouse at 1 mg/kg, po administered as cassette dose; assay type: ADME, organism-based; settings: in vivo
# [19] = Drug level in human hepatocytes treated with 5-(4-Fluorophenyl)-3-(3-methoxyphenyl)-1,3-oxazolidin-2-one by LC-MS/MS analysis; assay type: ADME, cell-based, Hepatocyte
# [20] = Drug level in mouse hepatocytes treated with 5-(4-Fluorophenyl)-3-(3-methoxyphenyl)-1,3-oxazolidin-2-one by LC-MS/MS analysis; assay type: ADME, cell-based, Hepatocyte
# Sequence of Acyl-CoA (8-3)-desaturase (Rattus norvegicus, UniProt Q920R3) (Q920R3 whole entry): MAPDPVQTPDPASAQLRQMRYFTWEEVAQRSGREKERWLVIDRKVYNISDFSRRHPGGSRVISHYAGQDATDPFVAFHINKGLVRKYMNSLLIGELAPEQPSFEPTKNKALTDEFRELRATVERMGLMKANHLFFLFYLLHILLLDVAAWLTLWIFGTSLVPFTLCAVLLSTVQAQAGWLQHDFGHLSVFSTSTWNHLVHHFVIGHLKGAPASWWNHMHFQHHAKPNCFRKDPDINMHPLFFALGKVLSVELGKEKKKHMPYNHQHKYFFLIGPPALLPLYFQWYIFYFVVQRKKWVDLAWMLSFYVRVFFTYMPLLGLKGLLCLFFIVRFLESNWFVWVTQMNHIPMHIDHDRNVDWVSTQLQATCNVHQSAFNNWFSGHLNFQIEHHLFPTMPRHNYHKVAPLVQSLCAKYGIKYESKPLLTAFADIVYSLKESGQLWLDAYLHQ
# Sequence of Acyl-CoA (8-3)-desaturase (Homo sapiens, UniProt O60427) (O60427 whole entry): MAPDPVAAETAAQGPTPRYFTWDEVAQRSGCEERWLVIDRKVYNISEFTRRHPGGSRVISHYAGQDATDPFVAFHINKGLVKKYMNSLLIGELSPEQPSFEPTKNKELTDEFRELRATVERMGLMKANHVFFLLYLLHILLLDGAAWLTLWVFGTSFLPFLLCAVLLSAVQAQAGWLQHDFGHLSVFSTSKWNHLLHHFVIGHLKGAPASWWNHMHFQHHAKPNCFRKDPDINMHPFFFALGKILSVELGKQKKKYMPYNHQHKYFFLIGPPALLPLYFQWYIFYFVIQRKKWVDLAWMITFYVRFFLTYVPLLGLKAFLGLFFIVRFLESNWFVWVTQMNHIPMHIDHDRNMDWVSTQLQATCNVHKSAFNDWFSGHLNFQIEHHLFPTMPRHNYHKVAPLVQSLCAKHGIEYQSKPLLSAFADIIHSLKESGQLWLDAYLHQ
# Sequence of CYP2C9 (P11712 whole entry): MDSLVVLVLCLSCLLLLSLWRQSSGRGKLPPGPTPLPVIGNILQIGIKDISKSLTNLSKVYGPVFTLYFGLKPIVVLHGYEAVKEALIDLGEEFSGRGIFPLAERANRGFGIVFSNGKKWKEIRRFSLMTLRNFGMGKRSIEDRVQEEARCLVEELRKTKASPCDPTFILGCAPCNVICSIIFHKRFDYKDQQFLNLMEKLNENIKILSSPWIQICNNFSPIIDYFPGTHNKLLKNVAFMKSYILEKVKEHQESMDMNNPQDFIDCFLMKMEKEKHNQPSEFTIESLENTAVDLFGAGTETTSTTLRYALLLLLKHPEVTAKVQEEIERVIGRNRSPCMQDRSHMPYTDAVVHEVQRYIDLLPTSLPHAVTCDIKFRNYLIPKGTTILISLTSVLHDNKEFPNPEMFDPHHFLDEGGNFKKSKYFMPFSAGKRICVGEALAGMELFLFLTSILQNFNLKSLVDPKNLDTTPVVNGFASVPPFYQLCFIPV
# Sequence of Cytochrome P450 3A4 (P08684 whole entry): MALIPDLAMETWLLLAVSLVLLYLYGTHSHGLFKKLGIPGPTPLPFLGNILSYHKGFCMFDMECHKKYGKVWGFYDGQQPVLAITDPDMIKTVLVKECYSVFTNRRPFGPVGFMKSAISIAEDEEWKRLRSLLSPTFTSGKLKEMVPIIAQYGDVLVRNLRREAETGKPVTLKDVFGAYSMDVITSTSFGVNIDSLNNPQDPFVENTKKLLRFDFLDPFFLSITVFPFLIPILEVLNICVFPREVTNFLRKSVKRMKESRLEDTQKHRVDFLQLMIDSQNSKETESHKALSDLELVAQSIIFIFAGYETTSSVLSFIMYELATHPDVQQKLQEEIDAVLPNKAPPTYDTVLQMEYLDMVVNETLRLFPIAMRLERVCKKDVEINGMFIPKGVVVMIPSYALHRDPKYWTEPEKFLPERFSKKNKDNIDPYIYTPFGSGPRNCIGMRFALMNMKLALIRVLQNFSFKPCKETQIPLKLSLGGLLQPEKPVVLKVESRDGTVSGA
# Sequence of Cytochrome P450 2D6 (P10635 whole entry): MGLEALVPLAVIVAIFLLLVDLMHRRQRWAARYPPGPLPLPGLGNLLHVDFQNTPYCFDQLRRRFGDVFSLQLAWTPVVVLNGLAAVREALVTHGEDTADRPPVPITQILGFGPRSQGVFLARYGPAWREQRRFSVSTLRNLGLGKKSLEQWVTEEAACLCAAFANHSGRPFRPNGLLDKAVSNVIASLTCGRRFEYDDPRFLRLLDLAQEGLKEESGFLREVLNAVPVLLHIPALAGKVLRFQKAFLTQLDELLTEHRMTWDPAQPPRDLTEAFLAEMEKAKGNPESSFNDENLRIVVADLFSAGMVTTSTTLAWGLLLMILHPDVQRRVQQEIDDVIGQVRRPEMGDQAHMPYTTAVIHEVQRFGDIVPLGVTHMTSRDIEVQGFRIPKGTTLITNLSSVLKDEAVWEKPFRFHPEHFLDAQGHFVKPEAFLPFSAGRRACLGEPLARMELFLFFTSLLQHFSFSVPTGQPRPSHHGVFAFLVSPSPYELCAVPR
# Sequence of Cytochrome P450 2C9 (P11712 whole entry): as the sequence (P11712 whole entry) above
# Sequence of hERG (KCNH2) (Q12809 whole entry): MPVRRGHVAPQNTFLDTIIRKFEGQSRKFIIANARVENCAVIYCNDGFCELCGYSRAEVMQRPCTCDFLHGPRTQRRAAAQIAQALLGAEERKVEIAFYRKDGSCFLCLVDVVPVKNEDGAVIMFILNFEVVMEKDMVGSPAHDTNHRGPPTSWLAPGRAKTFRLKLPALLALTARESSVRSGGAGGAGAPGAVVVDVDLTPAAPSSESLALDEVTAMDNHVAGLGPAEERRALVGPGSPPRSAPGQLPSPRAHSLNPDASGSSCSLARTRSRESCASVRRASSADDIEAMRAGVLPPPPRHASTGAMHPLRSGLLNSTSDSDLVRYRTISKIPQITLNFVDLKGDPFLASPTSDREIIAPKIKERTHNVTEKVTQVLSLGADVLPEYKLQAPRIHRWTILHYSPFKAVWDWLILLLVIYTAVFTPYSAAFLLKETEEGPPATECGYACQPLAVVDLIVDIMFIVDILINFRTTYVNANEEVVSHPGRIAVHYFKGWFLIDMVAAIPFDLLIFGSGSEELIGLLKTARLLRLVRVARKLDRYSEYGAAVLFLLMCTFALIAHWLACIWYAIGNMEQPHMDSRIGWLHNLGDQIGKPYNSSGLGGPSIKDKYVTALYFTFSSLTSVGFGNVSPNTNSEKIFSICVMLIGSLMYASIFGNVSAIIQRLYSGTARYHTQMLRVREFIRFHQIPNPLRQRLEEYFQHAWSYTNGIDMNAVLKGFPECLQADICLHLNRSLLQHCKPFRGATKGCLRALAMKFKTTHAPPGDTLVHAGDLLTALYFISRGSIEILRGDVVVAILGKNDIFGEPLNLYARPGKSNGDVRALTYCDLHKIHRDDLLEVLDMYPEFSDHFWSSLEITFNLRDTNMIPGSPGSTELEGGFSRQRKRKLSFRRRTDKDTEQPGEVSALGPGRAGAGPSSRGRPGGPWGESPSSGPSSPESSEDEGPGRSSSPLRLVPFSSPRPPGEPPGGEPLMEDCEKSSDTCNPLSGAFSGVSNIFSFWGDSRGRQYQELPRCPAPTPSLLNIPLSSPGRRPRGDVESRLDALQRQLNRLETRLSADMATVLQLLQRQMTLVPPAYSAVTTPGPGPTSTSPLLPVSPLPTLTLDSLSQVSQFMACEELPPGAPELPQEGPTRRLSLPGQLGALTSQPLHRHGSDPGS
structure (smiles),measurement,setting,value
O=C1OC(c2ccccc2)CN1Cc1cc(O)c(Cl)cc1Cl (racemic),IC50,[1],1100 nM
same,IC50,[2],12 nM
Cn1c(=O)n(Cc2cc(O)c(Cl)cc2Cl)c2ccccc21,IC50,[2],39 nM
C[C@H]1[C@H](c2ccc(F)cc2)OC(=O)N1c1cc(C#N)cc(C#N)c1,Activity,[3],Not Active
same,Cmax,[4],280 ng/mL
same,inhibition at 10 µM,hERG (KCNH2),30.7%
same,Cmax,[5],7150 ng/mL
same,inhibition (INH),Cytochrome P450 2D6,Not Active
same,bioavailability,[6],53.3%
same,Activity,Canis familiaris,Non-Toxic
same,IC50,[1],1.5 nM
same,IC50,[2],1.5 nM
same,inhibition (INH),Cytochrome P450 2C9,Not Active
same,inhibition (INH),Cytochrome P450 2C8,Not Active
same,inhibition in vivo at 3 mg/kg,Mus musculus [7],66%
same,inhibition at 10 µM,CYP2C9,28.5%
same,MRT last,[8],4 h
same,Ratio,[9],> 25
same,inhibition (INH),Cytochrome P450 3A4,Not Active
same,inhibition in vivo at 0.3 mg/kg,Mus musculus [10],61%
same,inhibition in vivo at 1 mg/kg,Mus musculus [11],67%
same,AUC(0-t),[12],891 ng·h/mL
same,inhibition in vivo at 3 mg/kg,Mus musculus [13],74%
O=C1OC(c2ccc(F)cc2)CN1c1ccccc1 (racemic),IC50,[1],190 nM
same,IC50,[2],150 nM
same,Stability,Liver [14],45 µL/min/mg
CCn1cc(C(=O)N(C)C(C)c2ccc(F)cc2)c2ccccc21 (racemic),IC50,[2],47 nM
N#Cc1cccc(N2C[C@H](c3ccc(F)cc3)OC2=O)c1,IC50,[1],60 nM
same,IC50,[2],49 nM
same,Stability,Liver [14],4 µL/min/mg
same,Stability,Liver [15],50 µL/min/mg
C[C@H]1[C@H](c2ccc(F)cc2)OC(=O)N1c1cccc(C#N)c1,bioavailability,[6],87.2%
same,IC50,[1],8.7 nM
same,IC50,[2],5.3 nM
same,AUC(0-t) at 8 h,[16],2080 ng·h/mL
same,inhibition in vivo at 3 mg/kg,Mus musculus [17],42%
same,Stability,Liver [15],24 µL/min/mg
same,MRT last,[18],3.4 h
COc1ccc(OC)c(N2CCN(C(=O)c3ccc(Cl)cc3)C(C)C2=O)c1 (racemic),IC50,[2],360 nM
COc1ccc(OC)c(N2CC(c3ccc(F)cc3)OC2=O)c1 (racemic),IC50,[1],18 nM
same,IC50,[2],13 nM
C[C@H]1[C@H](c2ccc(F)cc2)OC(=O)N1c1cc(F)cc(C#N)c1 (racemic),bioavailability,[6],61%
same,IC50,[1],3.7 nM
same,IC50,[2],4 nM
same,AUC(0-t) at 8 h,[16],1200 ng·h/mL
same,inhibition in vivo at 3 mg/kg,Mus musculus [17],63%
same,MRT last,[18],3.8 h
O=C1OC(c2ccc(F)cc2)CN1c1cccc(O[C@@H]2O[C@H](CO)[C@@H](O)[C@H](O)[C@H]2O)c1 (some centres undefined),Drug metabolism,[19],Metabolite_Detected
same,Drug metabolism,[20],Metabolite_Detected
N#Cc1cccc(N2CC(c3ccc(F)cc3)OC2=O)c1 (racemic),IC50,[1],170 nM
same,IC50,[2],78 nM
same,Stability,Liver [15],94 µL/min/mg
O=C1OC(c2ccc(F)cc2)CN1c1cccc(O)c1 (centres undefined),Drug metabolism,[19],Metabolite_Detected
O=C1OC(c2ccc(F)cc2)CN1Cc1ccc(Cl)cc1Cl (racemic),IC50,[1],150 nM
same,IC50,[2],79 nM
C[C@@H]1[C@@H](c2ccc(F)cc2)OC(=O)N1c1cccc(C#N)c1,IC50,[2],5800 nM
O=C1OC(c2ccc(F)cc2)CN1c1cccc(OS(=O)(=O)O)c1 (centres undefined),Drug metabolism,[19],Metabolite_Detected
same,Drug metabolism,[20],Metabolite_Detected
COc1ccc(CN(C)C(=O)c2ccc3c(c2)OCO3)c(OC)c1,IC50,[2],310 nM
CC1(C)C(c2ccc(F)cc2)OC(=O)N1c1cccc(C#N)c1 (racemic),IC50,[2],450 nM
O=C1OC(c2ccc(F)cc2)CN1c1cccc(Cl)c1 (racemic),IC50,[1],55 nM
same,IC50,[2],23 nM
same,Stability,Liver [14],72 µL/min/mg
C[C@@H]1[C@H](c2ccc(F)cc2)OC(=O)N1c1cccc(C#N)c1 (racemic),IC50,[2],410 nM
same,Stability,Liver [14],21 µL/min/mg
same,Stability,Liver [15],7 µL/min/mg
C[C@H]1[C@H](c2ccc(F)cc2)OC(=O)N1c1cccc(C#N)c1 (racemic),IC50,[1],8.9 nM
same,IC50,[2],13 nM
O=C1OC(c2ccc(F)cc2)CN1c1cccc(F)c1 (racemic),IC50,[1],170 nM
same,IC50,[2],51 nM
same,Stability,Liver [14],81 µL/min/mg
N#Cc1cccc(N2C[C@@H](c3ccc(F)cc3)OC2=O)c1,IC50,[2],> 10000 nM
C[C@H]1[C@H](c2ccc(F)cc2)OC(=O)N1c1cc(Cl)cc(C#N)c1,bioavailability,[6],74.4%
same,IC50,[1],0.52 nM
same,IC50,[2],< 1 nM
same,inhibition at 10 µM,CYP2C9,44.2%
same,MRT last,[8],4.2 h
same,AUC(0-t),[12],974 ng·h/mL
same,inhibition in vivo at 3 mg/kg,Mus musculus [13],71%
